According to ChEMBL document CHEMBL1142436, “Design and synthesis of 4-substituted indolo[3,2-e][1,2,3]triazolo[1,5-a]pyrimidine derivatives with antitumor activity” (2008):

How the values were obtained:
Assay type in all cases: functional
UO-31 = assay: Growth inhibition of human UO31 cells after 48 hrs; details: UO-31, 48 h
In short: (§1)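 NCI 60-line screen: cells in RPMI 1640 with 5% FBS and 2 mM L-glutamine, plated at 5000–40000 cells/well, grown 24 h (37 °C, 5% CO₂), then exposed to five 10-fold or ½-log dilutions (DMSO stock) for 48 h. Fixed with TCA (final 10% for adherent cells, 16% for suspension cells), then SRB stained with absorbance at 515 nm. GI50 from percentage growth relative to time-zero and control wells.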

M14 = assay: Growth inhibition of human M14 cells after 48 hrs; details: M14, 48 h
In short: (§2)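 NCI ~60-line screen. Cells were grown in RPMI 1640 with 5% FBS and 2 mM L-glutamine and plated at 5000–40000 cells/well. After a 24 h preincubation, five drug concentrations from DMSO stocks were added for 48 h at 37 °C. Cells were TCA-fixed, stained with SRB and read at 515 nm. GI50 was taken from time-zero and control absorbances and reported as pGI50.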

T47D = assay: Growth inhibition of human T47D cells after 48 hrs; in short: as §1
A549 = assay: Growth inhibition of human A549 cells after 48 hrs; details: A549, 48 h; in short: as §2
RPMI-8226 = assay: Growth inhibition of human RPMI8226 cells after 48 hrs; details: RPMI-8226, 48 h; in short: as §2
U-251 = assay: Growth inhibition of human U251 cells after 48 hrs; details: U-251, 48 h; in short: as §1
SK-OV-3 = assay: Growth inhibition of human SKOV3 cells after 48 hrs; details: SK-OV-3, 48 h; in short: as §1
786-0 = assay: Growth inhibition of human 786-0 cells after 48 hrs; details: 786-0, 48 h; in short: as §2
UACC-257 = assay: Growth inhibition of human UACC257 cells after 48 hrs; details: UACC-257, 48 h; in short: as §1
NCI-H460 = assay: Growth inhibition of human NCI-H460 cells after 48 hrs; details: NCI-H460, 48 h; in short: as §2
OVCAR-3 = assay: Growth inhibition of human OVCAR-3 cells after 48 hrs; details: OVCAR-3, 48 h; in short: as §2
HCT-15 = assay: Growth inhibition of human HCT15 cells after 48 hrs; details: HCT-15, 48 h; in short: as §2
SK-MEL-5 = assay: Growth inhibition of human SK-MEL5 cells after 48 hrs; details: SK-MEL-5, 48 h; in short: as §2
TK-10 = assay: Growth inhibition of human TK10 cells after 48 hrs; details: TK-10, 48 h; in short: as §1
RXF 393 = assay: Growth inhibition of human RXF393 cells after 48 hrs; details: RXF 393, 48 h; in short: as §2
CCRF-CEM = assay: Growth inhibition of human CCRF-CEM cells after 48 hrs; in short: as §2
SN12C = assay: Growth inhibition of human SN12C cells after 48 hrs; in short: as §1
CAKI-1 = assay: Growth inhibition of human CAKI1 cells after 48 hrs; details: CAKI-1, 48 h; in short: as §2
COLO 205 = assay: Growth inhibition of human COLO205 cells after 48 hrs; details: COLO 205, 48 h; in short: as §2
NCI-H522 = assay: Growth inhibition of human NCI-H522 cells after 48 hrs; details: NCI-H522, 48 h; in short: as §2
MDA-MB-435 = assay: Growth inhibition of human MDA-MB435 cells after 48 hrs; details: MDA-MB-435, 48 h; in short: as §2
SF-295 = assay: Growth inhibition of human SF295 cells after 48 hrs; details: SF-295, 48 h; in short: as §2
[1] = Growth inhibition of human HS578T cells after 48 hrs; details: Hs-578T; in short: as §2
MDA-MB-231 = assay: Growth inhibition of human MDA-MB-231 cells after 48 hrs; details: MDA-MB-231, 48 h; in short: as §2
NCI-H322M = assay: Growth inhibition of human NCI-H322M cells after 48 hrs; in short: as §2
OVCAR-8 = assay: Growth inhibition of human OVCAR8 cells after 48 hrs; details: OVCAR-8, 48 h; in short: as §2
Malme-3M = assay: Growth inhibition of human MALME3M cells after 48 hrs; in short: as §2
NCI-H23 = assay: Growth inhibition of human NCI-H23 cells after 48 hrs; details: Homo sapiens, NCI-H23, 48 h; in short: as §2
NCI/ADR-RES = assay: Growth inhibition of human NCI/ADR-RES cells after 48 hrs; in short: as §2
A498 = assay: Growth inhibition of human A498 cells after 48 hrs; details: A498, 48 h; in short: as §2
HCT-116 = assay: Growth inhibition of human HCT116 cells after 48 hrs; details: HCT-116, 48 h; in short: as §2
SF-268 = assay: Growth inhibition of human SF268 cells after 48 hrs; details: SF-268, 48 h; in short: as §2
[2] = read-out: Log LC50 (the source's name) (converted)

Compound: Cn1c2ccccc2c2c(=O)n(CCCC(=O)NCC(=O)N(C(=O)NC3CCCCC3)C3CCCCC3)c3c(-c4ccccc4)nnn3c21
- GI50 (UO-31): 31.6 µM
- LC50 (UO-31): > 100 µM
- TGI (UO-31; read-out: pTGI (converted)): > 100 µM
- GI50 (M14): 30.9 µM
- LC50 (M14): > 100 µM
- TGI (M14; read-out: pTGI (converted)): > 100 µM
- CC50 (T47D; [2]): > 100 µM
- TGI (T47D; read-out: pTGI (converted)): > 100 µM
- GI50 (A549): 38 µM
- CC50 (A549; [2]): > 50.1 µM
- TGI (A549; read-out: pTGI (converted)): > 50.1 µM
- GI50 (RPMI-8226): 4.27 µM
- LC50 (RPMI-8226): 97.7 µM
- TGI (RPMI-8226; read-out: pTGI (converted)): 21.4 µM
- GI50 (U-251): 12.3 µM
- LC50 (U-251): > 100 µM
- TGI (U-251; read-out: pTGI (converted)): 38 µM
- LC50 (SK-OV-3): 33.9 µM
- TGI (SK-OV-3; read-out: pTGI (converted)): 18.6 µM
- GI50 (786-0): 18.6 µM
- LC50 (786-0): > 100 µM
- TGI (786-0; read-out: pTGI (converted)): 44.7 µM
- GI50 (UACC-257): 66.1 µM
- LC50 (UACC-257): > 100 µM
- TGI (UACC-257; read-out: pTGI (converted)): > 100 µM
- GI50 (NCI-H460): 32.4 µM
- LC50 (NCI-H460): > 100 µM
- TGI (NCI-H460; read-out: pTGI (converted)): > 100 µM
- GI50 (OVCAR-3): 19.5 µM
- LC50 (OVCAR-3): > 100 µM
- TGI (OVCAR-3; read-out: pTGI (converted)): 95.5 µM
- GI50 (HCT-15): 10.7 µM
- LC50 (HCT-15): > 100 µM
- TGI (HCT-15; read-out: pTGI): > 100 µM
- GI50 (SK-MEL-5): 6.03 µM
- LC50 (SK-MEL-5): > 100 µM
- TGI (SK-MEL-5; read-out: pTGI (converted)): 31.6 µM
- GI50 (TK-10): > 100 µM
- LC50 (TK-10): > 100 µM
- TGI (TK-10; read-out: pTGI (converted)): > 100 µM
- GI50 (RXF 393): 11 µM
- LC50 (RXF 393): > 100 µM
- TGI (RXF 393; read-out: pTGI (converted)): 37.2 µM
- GI50 (CCRF-CEM): 8.32 µM
- LC50 (CCRF-CEM): > 100 µM
- TGI (CCRF-CEM; read-out: pTGI (converted)): 57.5 µM
- GI50 (SN12C): 19.5 µM
- LC50 (SN12C): > 100 µM
- TGI (SN12C; read-out: pTGI (converted)): 50.1 µM
- GI50 (CAKI-1): 32.4 µM
- LC50 (concentration killing 50% of cells) (CAKI-1): > 100 µM
- TGI (CAKI-1; read-out: pTGI (converted)): 37.2 µM
- GI50 (COLO 205): 2.82 µM
- LC50 (COLO 205): > 100 µM
- TGI (COLO 205; read-out: pTGI (converted)): > 100 µM
- GI50 (NCI-H522): 15.8 µM
- LC50 (NCI-H522): > 100 µM
- TGI (NCI-H522; read-out: pTGI (converted)): 81.3 µM
- GI50 (MDA-MB-435): 25.1 µM
- LC50 (MDA-MB-435): > 100 µM
- TGI (MDA-MB-435; read-out: pTGI (converted)): > 100 µM
- GI50 (SF-295): > 100 µM
- LC50 (SF-295): > 100 µM
- TGI (SF-295; read-out: pTGI (converted)): > 100 µM
- GI50 [1]: 9.33 µM
- LC50 (50% lethal concentration) [1]: > 100 µM
- TGI ([1]; read-out: pTGI (converted)): > 100 µM
- GI50 (MDA-MB-231): 12.3 µM
- LC50 (concentration killing 50% of cells) (MDA-MB-231): > 100 µM
- TGI (MDA-MB-231; read-out: pTGI (converted)): 38 µM
- GI50 (NCI-H322M): > 100 µM
- LC50 (NCI-H322M): > 100 µM
- TGI (NCI-H322M; read-out: pTGI (converted)): > 100 µM
- LC50 (OVCAR-8): > 100 µM
- GI50 (Malme-3M): 46.8 µM
- LC50 (Malme-3M): > 100 µM
- TGI (Malme-3M; read-out: pTGI (converted)): > 100 µM
- GI50 (NCI-H23): 15.5 µM
- CC50 (NCI-H23; [2]): 69.2 µM
- TGI (NCI-H23; read-out: pTGI (converted)): 33.1 µM
- GI50 (NCI/ADR-RES): 15.5 µM
- LC50 (concentration killing 50% of cells) (NCI/ADR-RES): 72.4 µM
- TGI (NCI/ADR-RES; read-out: pTGI (converted)): 33.9 µM
- GI50 (A498): 30.9 µM
- CC50 (A498; [2]): > 100 µM
- TGI (A498; read-out: pTGI (converted)): > 100 µM
- GI50 (HCT-116): 14.1 µM
- LC50 (HCT-116): > 100 µM
- TGI (HCT-116; read-out: pTGI (converted)): 42.7 µM
- GI50 (SF-268): 15.1 µM
- CC50 (SF-268; [2]): > 100 µM
- TGI (SF-268; read-out: pTGI (converted)): > 100 µM
